Rev-RRE block: HIV-1 Rev-RRE binding inhibitors, primary screen, biochemical, FRET, protein-RNA interaction; Rev peptide-RRE RNA binding; AID 704, 2007; inhibition, % at 8 µM; P05866; 97,000 tested, 0.79% active;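 active = inhibition above the screen-wide mean plus 3 SD, cut at about 35% in these data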;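 note: 0% = median DMSO wells and 100% = median Neomycin B control wells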
Target sequence (P05866 whole entry, looked up): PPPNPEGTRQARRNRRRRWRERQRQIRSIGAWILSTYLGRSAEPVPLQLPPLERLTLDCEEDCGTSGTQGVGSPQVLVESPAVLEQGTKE
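Assay system: Labelled RRE RNA duplex and labelled Rev peptide | Times: 5 min preincubation and 15 min binding, 25 °C | Detection: FRET, ex 480 nm, em 540 and 671 nm | Evaluation: % inhibition of FRET ratio versus controls | Benchmarks: DMSO wells as 0% and neomycin B wells as 100% inhibition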
CYP2C19 act: human CYP2C19 activators, primary screen, biochemical, luminescence. recombinant CYP2C19, luciferin-H EGE luminescence; stronger effect = higher value; 0 = fully inhibited enzyme, 1 = untreated enzyme. AID 1025, 2008. 96,000 tested, under 10 active. Cytochrome P450 2C19 (Homo sapiens), P33261. activation factor at 5 µM;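 active = activation factor of at least 2 at 5 µM in the primary screen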;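 note: 0 = wells with 2.5 mM tranylcypromine and 1 = vehicle-only wells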
Target sequence (P33261 whole entry, looked up): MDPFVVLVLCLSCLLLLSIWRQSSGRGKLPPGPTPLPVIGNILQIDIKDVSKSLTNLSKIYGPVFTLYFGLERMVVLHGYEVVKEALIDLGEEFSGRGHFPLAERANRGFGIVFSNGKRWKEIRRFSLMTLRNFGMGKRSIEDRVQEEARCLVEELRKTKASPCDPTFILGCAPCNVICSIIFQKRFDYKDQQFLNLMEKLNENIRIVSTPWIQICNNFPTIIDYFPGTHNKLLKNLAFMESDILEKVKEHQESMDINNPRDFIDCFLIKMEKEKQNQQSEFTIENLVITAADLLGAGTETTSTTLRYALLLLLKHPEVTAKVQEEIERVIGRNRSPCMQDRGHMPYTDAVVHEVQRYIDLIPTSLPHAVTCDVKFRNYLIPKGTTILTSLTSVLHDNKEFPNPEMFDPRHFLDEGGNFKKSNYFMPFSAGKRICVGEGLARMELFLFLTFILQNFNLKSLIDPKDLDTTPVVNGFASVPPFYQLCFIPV
Cav32 inh: Cav3.2 calcium influx blockers – cell-based, Fluo-4 calcium fluorescence, FDSS, MLSMR library, primary screen | Voltage-dependent T-type calcium channel subunit alpha-1H (Homo sapiens), O95180 | Cav3.2-expressing cells; stronger effect = lower value | B-score at 10 µM | 100,000 tested, 4% active | AID 449739, 2010;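 active = single-dose well whose peak fluorescence ratio is a statistical outlier from its plate by either plate-standardised score or position-corrected B-score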
CYP2C9 inhib: blockers of cytochrome P450 2C9 activity – biochemical, luminescence, ADME assay, primary screen; P11712; CYP2C9 Supersomes, luciferin-H conversion; inhibition, % at 5 µM; 96,000 tested, 20% active;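 active = blocking of liver enzyme CYP2C9 beyond about 50% at 5 µM, limit read from the data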
CYP2C9 activ: human CYP2C9 activators, primary screen, biochemical, luminescence; activation factor at 5 µM; Cytochrome P450 2C9 (Homo sapiens), P11712; 96,000 tested, 1.4% active; AID 1024, 2008; recombinant CYP2C9, luciferin-H conversion; stronger effect = higher value; factor 1 = untreated enzyme, 0 = blocked;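 active = activation factor of 2 or more for CYP2C9 at a 5 µM dose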;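 note: 0 = sulfaphenazole-blocked wells and 1 = vehicle-only wells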
CYP2C19 inh: blockers of cytochrome P450 2C19 activity – biochemical, luminescence, ADME assay, primary screen; P33261; CYP2C19 Supersomes, luciferin-H EGE luminescence, 30 min; inhibition, % at 5 µM; 96,000 tested, 21% active; AID 778, 2007;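 active = CYP2C19 inhibition above a set limit at 5 µM in the primary screen, cut at about 50% in these data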;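 note: plate controls were negative control wells for no effect and 2.5 mM tranylcypromine positive control for full effect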
Starred values were filed as active, the others as inactive; . = no result shown. Rows were chosen to be rich in hits. Some 27% of all compounds tested hit in one or more screens of this group.

SMILES | Rev-RRE block | CYP2C19 act | Cav32 inh | CYP2C9 inhib | CYP2C9 activ | CYP2C19 inh
Cc1n[nH]c(C)c1CCc1nc2c3ccccc3nc(SCC(=O)Nc3ccccc3F)n2n1 | 7 | 0.4 | 1 | 95* | 0.1 | 64*
Cc1cccc(C)c1NC(=O)CSc1nc(COc2ccccc2)nc2ccccc12 | -4 | 0.3 | -2 | 90* | 0.1 | 66*
CCn1c(NCc2ccccc2Cl)nc2ccccc21 | 4 | . | -1.8 | . | . | .
Cc1cccc(C)c1NC(=O)c1ccc(-n2cncn2)nc1 | 2 | 0.1 | 0.77 | 66* | 0.3 | 93*
CCN(CC)C(=O)C(C)OC(=O)c1ccc(O)cc1 (stereo not given) | 5 | 1 | 0.42 | 2 | 1 | -2
c1cc2c3c(cccc3c1)NC1(CCCCC1)N2 | 11 | 0.3 | -0.21 | 52* | 0.5 | 72*
O=[N+]([O-])c1ccc(N2CCCC2)cc1NC(c1ccccc1)c1ccccc1 | 3 | 0.9 | -2.3 | 30 | 0.7 | 9
CCN(CC#CCC1(O)c2ccccc2-c2ccccc21)C(C)C | 2 | 0.7 | 0.7 | 19 | 0.8 | 29
COc1ccc(S(=O)(=O)CCC(=O)NCCc2ccc(Cl)cc2)cc1 | -1 | 0.3 | -0.7 | 71* | 0.3 | 71*
Cc1cc(NC(=O)CSc2nc3c(sc4ccccc43)c(=O)n2CCCN2CCOCC2)n[nH]1 | 8 | 0.5 | -1.8 | 20 | 0.8 | 52*
O=C(NCC(F)(F)F)N1CCOCC1 | 1 | 1.2 | . | -19 | 1.2 | -19
O=C1C(C2=C(O)c3ccccc3C2=O)=Nc2ccccc21 | 13 | 0.6 | -1.7 | 53* | 0.5 | 45
O=C(CN1/C(=C(/O)c2ccccc2)C(=O)c2ccccc2S1(=O)=O)c1ccccc1 | 0 | 0.9 | -6.9* | 48 | 0.5 | 11
Cc1onc(-c2ccccc2)c1C(=O)Nc1ccccc1N1CCOCC1 | . | 0 | -1.6 | 81* | 0.2 | 99*
COc1ccccc1NC(=O)CSc1nc2nc(C)cc(C)c2c(=O)[nH]1 | 0 | 0.9 | 0.78 | 52* | 0.5 | 14
CCNc1nc(NC(C)C)nc(Oc2ccc(OCc3ccccc3)nn2)n1 | 14 | . | 1.9 | . | . | .
COc1ccc(C2C(C#N)=C(N)Oc3c2oc(CO)cc3=O)c(OC)c1OC (stereo not given) | -1 | 0.9 | 0.62 | 17 | 0.8 | 6
CCOC(=O)CSc1nnc(-c2ccc(OC)cc2OC)o1 | 4 | 1.1 | 0.7 | -34 | 1.3 | -12
COc1ccc(-c2noc(CSc3nnc(-c4ccccc4)n3C)n2)cc1 | 2 | 0.2 | 0.86 | 66* | 0.3 | 84*
COc1ccc(Cl)cc1N(CC(=O)Nc1ccc2c(c1)OCO2)S(C)(=O)=O | 1 | 0.1 | -2.5 | 86* | 0.1 | 95*
Cc1cc(NC(=O)CCSc2nc(-c3ccco3)cc(C(F)(F)F)n2)no1 | 10 | 1 | -2.1 | -26 | 1.3 | 0
COc1ccc(S(=O)(=O)Nc2ccc3c(c2)OCO3)cc1 | 5 | 0.1 | 0.79 | 56* | 0.4 | 93*
O=C(CCn1ccc2ccccc21)Nc1ccc(N2CCOCC2)cc1 | 8 | 0.4 | 0.4 | 28 | 0.7 | 55*
CCC(=O)Nc1cc(NC(=O)CSc2ncc(-c3ccc(F)cc3)n2Cc2ccco2)ccc1C | -2 | 0.1 | -8.8* | 95* | 0.1 | 91*
Cc1c(Cl)cccc1N1CC(C(=O)Nc2nccs2)CC1=O (stereo not given) | 2 | 0.6 | -0.044 | -14 | 1.1 | 38
SMILES | Rev-RRE block | CYP2C19 act | Cav32 inh | CYP2C9 inhib | CYP2C9 activ | CYP2C19 inh
CN1[C@@H]2CC(OC(=O)[C@H](CO)c3ccccc3)C[C@H]1[C@@H]1O[C@@H]12 (stereo not given in full) | . | . | 1.2 | . | . | .
CN(C)CCCNS(=O)(=O)c1cc(Cl)ccc1Cl | 2 | 0.8 | 0.97 | -10 | 1.1 | 17
Cc1ccsc1C(=O)NNC(=S)NCC(C)C | 11 | 0.1 | 0.46 | 28 | 0.7 | 91*
O=C(CN(Cc1cccs1)C(=O)CNS(=O)(=O)c1ccc(F)cc1)NCc1ccco1 | -2 | 0.4 | -0.92 | 22 | 0.8 | 58*
O=C(CC(c1ccccc1)c1cc(Br)ccc1O)NCc1ccco1 (stereo not given) | 6 | 0 | -9.9* | 99* | 0 | 99*
O=c1cc(N2CCc3ccccc3C2)[nH]c(=O)n1Cc1ccc(F)cc1 | 14 | . | -4* | . | . | .
O=C(NCc1ccncc1)c1cccc(F)c1 | . | 0.8 | 0.79 | 18 | 0.8 | 18
COc1cccc(-c2nn(C)c3sc(C(=O)NCc4ccc(C)o4)cc23)c1 | . | 0.8 | -0.22 | 54* | 0.5 | 23
CCOC(=O)C1CCCN(C(=O)c2cc(Nc3ccc(OC)c(OC)c3)nc3ccccc23)C1 (stereo not given) | 3 | 0.5 | -0.83 | 75* | 0.3 | 48
Cc1ccc(CNS(=O)(=O)N(C)C)cc1 | 7 | 0.4 | 0.2 | 12 | 0.9 | 62*
COc1cc(C(=O)Nc2ccc(-n3cnnn3)c(C)c2)cc(OC)c1OC | 7 | 0.7 | -4.4* | 32 | 0.7 | 31
O=C(O)CCC(=O)Nc1nc(-c2ccccc2)cs1 | 0 | 1 | 0.31 | -4 | 1 | -4
O=C(CN1CCN(S(=O)(=O)c2ccc(Cl)cc2)CC1)NC(=O)NC1CCCCC1 | 7 | 0.8 | -2.4 | -5 | 1.1 | 19
OC(CNCc1ccccc1)(c1ccc(F)cc1)c1ccc(F)cc1 | 5 | 0.9 | -2.7 | 9 | 0.9 | 15
COC(=O)c1ccc2nc(C3CCCCC3)c3c(c2c1)CCC3 | . | . | 0.11 | . | . | .
CC(=O)Nc1ccc(Nc2ncnc3c2cnn3-c2cccc(C)c2)cc1 | 10 | 0.9 | -0.32 | 10 | 0.9 | 9
Cc1cccc(NC(=O)c2ccc(S(=O)(=O)N(C)C)cc2)c1 | 1 | 1.2 | 0.11 | -7 | 1.1 | -17
c1ccc(-c2nnc(N3CCN(c4ccccn4)CC3)c3ccccc23)cc1 | 8 | 0.3 | -5.6* | -31 | 1.3 | 68*
CCCC(C(=O)O)N1C(=O)/C(=C2\C(=O)N(C)c3ccccc32)SC1=S (stereo not given) | . | 0.9 | . | 68* | 0.3 | 6
O=C(NCc1ccccn1)C1CCCN(S(=O)(=O)c2cccc3nsnc23)C1 (stereo not given) | 4 | 1.1 | 1 | -3 | 1 | -13
CS(=O)(=O)N(CC(=O)NCCC1=CCCCC1)c1ccc2c(c1)OCO2 | -1 | 0.4 | -0.13 | 57* | 0.4 | 62*
COCCN(CCOC)Cc1c(C)[nH]c2ccccc2c1=O | 9 | 0.4 | -0.058 | 35 | 0.7 | 65*
COc1ccc(Cl)cc1NC(=O)CCN1CCN(C)CC1 | 5 | 1.1 | -0.038 | -6 | 1.1 | -6

Screens (PubChem)
